Screening results (PubChem)
Hsp70 act: switches on Hsp70 transcription; HeLa Hsp70 promoter luciferase reporter, luminescence; scaled: vehicle 0, proteasome-inhibitor control 100%; activation, % at 10 µM; actives 0.04% (n = 200,000); AID 1203;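 active = activation above the mean across all tested compounds plus 3 SD, cutoff set per campaign, cut at about 5.5% in these data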;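 note: 100% = MG132 at 30 µM as the positive control and 0% = DMSO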
ABHD5-PLIN5 inh: inhibitors of human ABHD5-perilipin-5 interaction | Split G. princeps luciferase complementation, luminescence, 4 h | inhibition, % at 4 µM | actives 0.78% (n = 360,000) | AID 602281;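 active = inhibition above the mean inhibition across every tested compound plus 3 SD, cut at about 22% in these data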;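 note: 0% = DMSO only wells and the 100% control is not disclosed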
FXN GAA850 act: frataxin GAA850 promoter activation. activation, % at 6 µM. HEK293 lucGAA850 FXN promoter luciferase reporter, 24 h; percent of 10 µM SAHA response. actives 0.56% (n = 360,000);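 active = activation above the average of all compounds screened plus 3 SD, cutoff fixed separately per campaign, cut at about 7.5% in these data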;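 note: 0% = DMSO wells and 100% = 10 µM SAHA wells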
HIF activator: HIF pathway transcriptional activation. U2OS HRE-luciferase reporter, luminescence; normalized: DMSO 0%, desferrioxamine 100%. activation, % at 7.5 µM (by protocol). actives 0.32% (n = 300,000). AID 1910;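 active = mean activation of at least 10% of the iron chelator positive control signal, with at least half of replicates also reaching 10%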
Rad51 HR inh: Rad51 (human) homologous recombination inhibition; inhibition, % at 10 µM; Q06609; actives 0.085% (n = 200,000); hRad51 DNA strand exchange, fluorescence dequenching;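 active = inhibition above 40% at the single screening dose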;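 note: 0% = DMSO control wells and 100% = blanks with heterologous ssDNA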
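Read-out basis: percent inhibition relative to plate controls and blanks / Assay system: human Rad51 nucleoprotein filaments preassembled on unlabelled ssDNA / Timing: filaments 15 min 37 °C, then compound 30 min / Control set: per-plate controls and blanks / Technique: fluorescence dequenching at 485/520 nm / Compound: 10 µM final, single point / Also added: Fluorescein- and BHQ1-tagged 47-mer duplex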
H9c2 TAG inh: triacylglycerol accumulation inhibition; H9c2 cells, Nile Red lipid (TAG) fluorescence; cells loaded with 200 µM oleic acid; inhibition, % at 12.5 µM; actives 0.66% (n = 230,000); AID 651582;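 active = pattern-corrected inhibition of lipid staining of at least 50% with the nuclear-stain viability signal not falling by more than 50%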;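 note: 0% = DMSO wells and 100% = triacsin C control wells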
ABHD5 PLIN5 conf: confirmation of human ABHD5-PLIN5 interaction inhibitors; inhibition, % at 4 µM; shares compounds with ABHD5-PLIN5 inh; biochemical ABHD5-PLIN5 interaction, luminescence; actives 67% (n = 2,200); AID 651612; in the data active = inhibition above about 23%;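 note: 0% = DMSO vehicle wells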
HNF4 split-luc: counter-screen for ABHD5-PLIN5 inhibitors: HNF4 split-luciferase | shares compounds with ABHD5-PLIN5 inh | HNF4 dimerization, luminescence, biochemical | inhibition, % at 4 µM | actives 77% (n = 2,200) | AID 651674;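 active = mean inhibition across replicate wells exceeding the computed hit threshold, cut at about 13% in these data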;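 note: light from luciferase halves that rejoin when HNF4 fusion proteins dimerize; 0% = DMSO only wells and the 100% control is not given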
Target sequence (P41235 whole entry, looked up, the tested form may be a part): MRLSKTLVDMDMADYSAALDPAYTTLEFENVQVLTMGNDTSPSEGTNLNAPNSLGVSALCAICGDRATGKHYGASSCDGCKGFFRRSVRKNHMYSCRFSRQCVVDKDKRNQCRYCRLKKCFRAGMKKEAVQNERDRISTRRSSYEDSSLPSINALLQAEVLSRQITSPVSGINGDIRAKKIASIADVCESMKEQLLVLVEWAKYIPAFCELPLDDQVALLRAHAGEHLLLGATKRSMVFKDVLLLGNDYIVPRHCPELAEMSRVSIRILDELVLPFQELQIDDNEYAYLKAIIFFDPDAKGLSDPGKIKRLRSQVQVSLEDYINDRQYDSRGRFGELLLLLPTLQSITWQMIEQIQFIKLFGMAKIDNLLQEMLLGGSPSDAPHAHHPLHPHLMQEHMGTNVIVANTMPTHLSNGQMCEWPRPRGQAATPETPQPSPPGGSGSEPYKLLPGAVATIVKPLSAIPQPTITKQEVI
Starred values were filed as active, the others as inactive; i = inactive; · = no result shown. This is a sample that favours compounds with a hit; in the whole collection about 1.9% have one here.

SMILES	Hsp70 act	ABHD5-PLIN5 inh	FXN GAA850 act	HIF activator	Rad51 HR inh	H9c2 TAG inh	ABHD5 PLIN5 conf	HNF4 split-luc
Cc1ccc(-c2csc3ncnc(OCC(=O)NC(=O)NCc4ccco4)c23)cc1	0.0	30.7*	0.0	0.1	-7.4	·	15.5	12.9*
CCCCOc1[nH]c2nc(-c3ccco3)n(Cc3ccco3)c(=N)c2c1C#N	-0.5	48.0*	0.1	0.4	-15.2	2.0	25.2*	47.5*
Cc1ccc(C(C[N+](=O)[O-])c2c(N)n(C)c(=O)n(C)c2=O)cc1 (stereo unspecified)	·	31.9*	1.1	0.8	14.7	-1.2	35.7*	43.9*
Nc1nnnn1/N=C/C=C/c1ccccc1	-0.1	3.3	3.6	0.5	2.6	-8.7	·	·
COC(=O)c1ccccc1NC(=O)NCC1CCCO1 (stereo unspecified)	0.0	1.8	0.3	0.3	1.7	·	·	·
CCOC(=O)c1c(C)[nH]c(C(=O)OCc2ccc(F)cc2)c1C	·	-1.5	6.6	2.6	·	-52.1	·	·
CCOC(=O)c1c(C)oc2c1c(CN1CCN(CCO)CC1)c(O)c1ccccc12	0.0	35.3*	3.4	·	-1.3	8.0	63.5*	25.0*
Cc1cc(C)c2c(c1)C(=O)/C(=C/c1ccc(C(=O)O)cc1)CC2	·	13.7	3.4	0.7	·	·	·	·
COc1cc(/C=C(\C#N)c2nc3ccccc3[nH]2)cc(OC)c1O	-0.4	2.6	0.5	0.2	i	14.9	·	·
Cc1ccc(NC(=O)c2cc(N3C(=O)C=CC3=O)ccc2N2CCOCC2)cc1	0.1	29.4*	4.4	-5.0	-1.6	-15.9	51.0*	98.2*
CC(C)(C)NCC(=Cc1ccccc1)C(=O)c1ccccc1	·	41.2*	-14.2	·	·	58.3	68.9*	54.3*
CCc1ccc(S(=O)(=O)c2nnn3c2nc(N2CCOCC2)c2ccccc23)cc1	·	5.1	0.8	-0.3	·	·	·	·
CCN1/C(=C/c2ccc3ccccc3[n+]2CC)C=Cc2ccccc21	-0.2	40.8*	-15.7	1.4	10.8	-20.3	55.5*	53.3*
CN(C)CCN(C(=O)c1ccc(S(=O)(=O)N2CCCC2)cc1)c1nc2ccc(Br)cc2s1	·	0.4	2.1	1.8	·	16.0	·	·
CC1(C(=O)Nc2cnc3ccccc3c2)CCN1Cc1ccc(-c2ccccc2)o1 (stereo unspecified)	·	65.0*	1.2	·	·	-0.6	46.5*	69.7*
COc1cccc(F)c1C(C[N+](=O)[O-])c1c(N)n(C)c(=O)n(C)c1=O (stereo unspecified)	·	31.3*	-1.7	-0.2	16.8	47.2	29.8*	67.6*
CCCCN1CCCCC1(C)C(=O)NCc1cccs1 (stereo unspecified)	·	11.6	0.8	·	·	4.0	·	·
Oc1c(CN2CCCC(C(F)(F)F)C2)cc(Cl)c2ccccc12 (stereo unspecified)	·	23.9*	1.7	0.5	·	·	9.5	12.3
O=C(Nc1ccc(F)cc1)C(c1cccc(F)c1)N1CCN(c2cccc(C(F)(F)F)n2)CC1 (stereo unspecified)	·	-13.4	·	·	·	·	·	·
COc1ccccc1CNc1nc(NCc2ccc3occc3c2)c2sccc2n1	·	23.9*	0.1	·	·	-35.6	7.7	15.7*
CCC(=O)N1CCc2cc(OC)c(OC)cc2C1COc1ccc(F)cc1 (stereo unspecified)	·	-3.7	3.2	0.2	·	·	·	·
O=C(c1cc(-c2ccccc2Cl)nc2ccccc12)N1CCN(c2ccccc2O)CC1	·	4.1	0.2	0.8	·	-2.3	·	·
Cc1ccc(-c2cc(C(=O)Nc3ccccc3C(N)=O)c3ccccc3n2)o1	·	43.3*	2.7	0.1	·	4.4	27.9*	27.8*
CCCCCCCCCc1conc1C(=O)/C=C/c1oc2c(c1C)CCC(C)C2 (stereo unspecified)	·	41.6*	·	·	·	·	36.6*	-1.2
Cc1cc(-c2ccccc2)n(-c2ccccc2)n1	·	-6.5	2.5	3.5	·	-7.8	·	·
SMILES	Hsp70 act	ABHD5-PLIN5 inh	FXN GAA850 act	HIF activator	Rad51 HR inh	H9c2 TAG inh	ABHD5 PLIN5 conf	HNF4 split-luc
COc1cc2sc(-c3ccc(S(C)(=O)=O)cc3)c(C(=O)NCc3ccc(C)o3)c2cc1OC	·	33.4*	-0.5	·	·	4.9	9.0	19.7*
CC12CCC3c4ccc(O)cc4CCC3C1CC(=NO)C2O (stereo unspecified)	·	2.4	4.3	·	·	4.9	·	·
Cc1nn(CCO)c2ncc(C(=O)c3cc(F)ccc3O)cc12	·	9.0	1.9	0.0	·	·	·	·
Cn1cnc([N+](=O)[O-])c1S(=O)(=O)c1ccc(Cl)cc1	-0.2	48.9*	4.7	1.5	-0.7	32.2	74.8*	98.2*
CCN(CC)S(=O)(=O)c1ccc(N/N=C/c2ccc(O)cc2)nc1	1.0	-0.2	-1.5	0.3	14.1	4.1	·	·
CCc1ccc(/C=C/C(=O)c2ccc(S(=O)(=O)N(C)C)cc2)cc1	-0.2	41.4*	-0.9	0.4	-8.1	·	92.0*	83.3*
Nc1ccc2c(c1)N=[N+]([O-])c1cc(N)ccc1C2	·	7.2	-0.1	-0.4	19.5	·	·	·
Cc1cccc2cc3ccccc3nc12	·	5.6	0.9	0.1	·	-10.4	·	·
CC(=O)c1ccc(N2CCN(CC(=O)Nc3ccc4c(c3)OCCO4)CC2)cc1	·	-1.6	-0.4	0.0	·	-2.0	·	·
O=C1CN(C(=O)COc2ccc(Cl)c(Cl)c2)c2ccccc2N1	·	-4.5	-0.9	·	·	7.4	·	·
CCN1C/C(=C/c2cccc([N+](=O)[O-])c2)C(=O)/C(=C/c2cccc([N+](=O)[O-])c2)C1	-0.1	40.3*	-19.0	·	·	·	101.6*	97.1*
C[C@H]1CN=C(N(C)C)N1CCCC1CCCCC1	·	-11.0	0.1	·	·	-14.8	·	·
CC(C)Cn1c(SC(C)C(=O)NCC2CCCO2)nc2ccc(Cl)cc2c1=O (stereo unspecified)	·	-8.6	1.1	·	·	4.1	·	·
NC(=O)c1cc2ccccc2oc1=NCc1ccccc1	-0.2	17.1	1.8	-0.5	16.5	5.4	·	·
COC1=CC(=O)C=C(OC)C1=O	·	78.7*	-15.0	·	·	17.1	87.9*	105.0*
O=C(COC(=O)CCC(=O)c1ccc(F)cc1)NCCc1ccccc1	·	3.8	0.7	·	·	1.1	·	·
O=C(Nc1cccc(-c2csc(Nc3ccc(Cl)cc3)n2)c1)c1ccccc1	·	-6.3	-0.8	0.1	0.8	41.7	·	·
N#C/C(=C\c1cc([N+](=O)[O-])c(N2CCOCC2)cc1N1CCOCC1)c1nc2ccccc2[nH]1	0.1	-0.1	-0.6	0.4	-1.4	-12.1	·	·
CN(C)CCCN(C(=O)c1ccc2c(c1)CCCC2)c1nc2ccc(Cl)cc2s1	-0.5	28.2*	2.8	-1.0	6.4	·	10.6	10.0
COc1cc(C(C[N+](=O)[O-])c2c(N)n(C)c(=O)n(C)c2=O)ccc1O (stereo unspecified)	-0.2	44.8*	-1.5	-0.3	1.5	-4.8	36.9*	55.2*
